Source: ChEMBL document CHEMBL3877325, “Novel salicylanilides from 4,5-dihalogenated salicylic acids: Synthesis, antimicrobial activity and cytotoxicity” (Bioorg Med Chem, 2017)
Values after ≈ are worked out from the molar mass of the structure shown.

Columns and labels:
[1] = test system: Mycobacterium tuberculosis; experiment: Antimycobacterial activity against Mycobacterium tuberculosis H37Rv My 331/88 after 14 days by micromethod; type: functional; settings: H37Rv My 331/88, 336 h
In short: (§1)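 MIC micromethod in Šula's semisynthetic medium at 37 °C, read after 14 and 21 days. Compounds added as DMSO solutions at 500 down to 0.5 µM (twofold-type series: 500, 250, 125, 62.5, 32, 16, 8, 4, 2, 1, 0.5 µM). Isoniazid standard given in sterile water.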

[2] = test system: Mycobacterium tuberculosis; experiment: Antimycobacterial activity against Mycobacterium tuberculosis H37Rv My 331/88 after 21 days by micromethod; type: functional; settings: H37Rv My 331/88, 504 h; in short: as §1
[3] = test system: Mycobacterium avium; experiment: Antimycobacterial activity against Mycobacterium avium My 330/80 after 14 days by micromethod; type: functional; settings: My 330/80, 336 h
In short: (§2)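 M. avium My 330/80 (collection strain) inoculated at 10^-5 dilution into Šula's semisynthetic medium. Compounds added from DMSO solutions at 500, 250, 125, 62.5, 32, 16, 8, 4, 2, 1 and 0.5 µM. MIC determined by micromethod at 37 °C, read after 14 and 21 days.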

[4] = test system: Mycobacterium avium; experiment: Antimycobacterial activity against Mycobacterium avium My 330/80 after 21 days by micromethod; type: functional; settings: My 330/80, 504 h; in short: as §2
[5] = test system: Mycobacterium kansasii; experiment: Antimycobacterial activity against Mycobacterium kansasii isolate 235/80 after 7 days by micromethod; type: functional; settings: isolate 235/80, 168 h
In short: (§3)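 MIC in Šula's semisynthetic medium at 37 °C, read after 7, 14 and 21 days. Inoculum is strain dilution 10^-4; 235/80 is a collection strain and 6509/96 a clinical isolate. Compounds are added as DMSO solutions at 500, 250, 125, 62.5, 32, 16, 8, 4, 2, 1 and 0.5 µM. INH (in sterile water) and PAS are the reference drugs.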

[6] = test system: Mycobacterium kansasii; experiment: Antimycobacterial activity against Mycobacterium kansasii isolate 235/80 after 14 days by micromethod; type: functional; settings: isolate 235/80, 336 h; in short: as §3
[7] = test system: Mycobacterium kansasii; experiment: Antimycobacterial activity against Mycobacterium kansasii isolate 235/80 after 21 days by micromethod; type: functional; settings: isolate 235/80, 504 h; in short: as §3
[8] = test system: Mycobacterium kansasii; experiment: Antimycobacterial activity against Mycobacterium kansasii isolate 6509/96 after 7 days by micromethod; type: functional; settings: isolate 6509/96, 168 h; in short: as §3
[9] = test system: Mycobacterium kansasii; experiment: Antimycobacterial activity against Mycobacterium kansasii isolate 6509/96 after 14 days by micromethod; type: functional; settings: isolate 6509/96, 336 h; in short: as §3
[10] = test system: Mycobacterium kansasii; experiment: Antimycobacterial activity against Mycobacterium kansasii isolate 6509/96 after 21 days by micromethod; type: functional; settings: isolate 6509/96, 504 h; in short: as §3
[11] = Cytotoxicity against human HepG2 cells assessed as reduction in cell viability after 24 hrs by MTS assay; type: toxicity, cell-based
In short: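 HepG2 cells (passages 33-37) are grown in MEM with 10% FBS, L-glutamine and non-essential amino acids. They are seeded at 1 × 10^4 cells/well and treated next day with 0.1-100 µM in triplicate for 24 h at 37 °C, 5% CO2. MTS reagent is added for 2 h and A490 read.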

[12] = Selectivity index, ratio of IC50 for human HepG2 cells to MIC for Mycobacterium tuberculosis H37Rv after 21 days; type: toxicity, cell-based; settings: HepG2 cells versus Mycobacterium tuberculosis H37Rv, read-out: Selectivity Index
In short: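 HepG2 cells (passages 33-37) seeded at 1 × 10^4 per well and treated next day with 0.1–100 µM in triplicate. After 24 h at 37 °C, 5% CO2, MTS reagent added for 2 h and absorbance read at 490 nm. IC50 taken from viability relative to untreated control, then divided by the 21-day H37Rv MIC.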

SMILES	MIC [1] [µM]	MIC [2] [µM]	MIC [3] [µM]	MIC [4] [µM]	MIC [5] [µM]	MIC [6] [µM]	MIC [7] [µM]	MIC [8] [µM]	MIC [9] [µM]	MIC [10] [µM]	IC50 at 24 h [11] [µM]	selectivity ratio at 504 h [12]
O=C(Nc1ccc(Cl)c(Cl)c1)c1ccc(Cl)cc1O	4 (≈ 1.27 µg/mL)	4 (≈ 1.27 µg/mL)	16 (≈ 5.07 µg/mL)	16 (≈ 5.07 µg/mL)	4 (≈ 1.27 µg/mL)	8 (≈ 2.53 µg/mL)	8 (≈ 2.53 µg/mL)	4 (≈ 1.27 µg/mL)	4 (≈ 1.27 µg/mL)	8 (≈ 2.53 µg/mL)	2.23	0.56
O=C(Nc1ccc(Br)cc1)c1ccc(Cl)cc1O	4 (≈ 1.31 µg/mL)	4 (≈ 1.31 µg/mL)	16 (≈ 5.23 µg/mL)	16 (≈ 5.23 µg/mL)	4 (≈ 1.31 µg/mL)	4 (≈ 1.31 µg/mL)	4 (≈ 1.31 µg/mL)	4 (≈ 1.31 µg/mL)	8 (≈ 2.61 µg/mL)	8 (≈ 2.61 µg/mL)	3.24	0.81
O=C(Nc1ccc(C(F)(F)F)cc1)c1ccc(Cl)cc1O	4 (≈ 1.26 µg/mL)	4 (≈ 1.26 µg/mL)	8 (≈ 2.53 µg/mL)	8 (≈ 2.53 µg/mL)	2 (≈ 0.631 µg/mL)	4 (≈ 1.26 µg/mL)	4 (≈ 1.26 µg/mL)	2 (≈ 0.631 µg/mL)	2 (≈ 0.631 µg/mL)	4 (≈ 1.26 µg/mL)	2.64	0.66
O=C(Nc1ccc(Br)cc1)c1cc(Cl)ccc1O	8 (≈ 2.61 µg/mL)	16 (≈ 5.23 µg/mL)	8 (≈ 2.61 µg/mL)	8 (≈ 2.61 µg/mL)	4 (≈ 1.31 µg/mL)	4 (≈ 1.31 µg/mL)	4 (≈ 1.31 µg/mL)	4 (≈ 1.31 µg/mL)	8 (≈ 2.61 µg/mL)	8 (≈ 2.61 µg/mL)	3.14	0.2
O=C(Nc1ccc(C(F)(F)F)cc1)c1cc(Cl)ccc1O	2 (≈ 0.631 µg/mL)	2 (≈ 0.631 µg/mL)	8 (≈ 2.53 µg/mL)	8 (≈ 2.53 µg/mL)	1 (≈ 0.316 µg/mL)	1 (≈ 0.316 µg/mL)	1 (≈ 0.316 µg/mL)	2 (≈ 0.631 µg/mL)	2 (≈ 0.631 µg/mL)	2 (≈ 0.631 µg/mL)	–	–
O=C(Nc1cc(C(F)(F)F)cc(C(F)(F)F)c1)c1cc(Br)ccc1O	2 (≈ 0.856 µg/mL)	2 (≈ 0.856 µg/mL)	16 (≈ 6.85 µg/mL)	16 (≈ 6.85 µg/mL)	4 (≈ 1.71 µg/mL)	8 (≈ 3.43 µg/mL)	8 (≈ 3.43 µg/mL)	4 (≈ 1.71 µg/mL)	8 (≈ 3.43 µg/mL)	8 (≈ 3.43 µg/mL)	7.8	3.4
O=C(Nc1cc(C(F)(F)F)cc(C(F)(F)F)c1)c1ccc(Cl)cc1O	4 (≈ 1.53 µg/mL)	4 (≈ 1.53 µg/mL)	16 (≈ 6.14 µg/mL)	16 (≈ 6.14 µg/mL)	8 (≈ 3.07 µg/mL)	8 (≈ 3.07 µg/mL)	16 (≈ 6.14 µg/mL)	8 (≈ 3.07 µg/mL)	8 (≈ 3.07 µg/mL)	8 (≈ 3.07 µg/mL)	9.55	2.39
O=C(Nc1ccc(C(F)(F)F)cc1)c1cc(Br)ccc1O	1 (≈ 0.36 µg/mL)	1 (≈ 0.36 µg/mL)	1 (≈ 0.36 µg/mL)	1 (≈ 0.36 µg/mL)	2 (≈ 0.72 µg/mL)	2 (≈ 0.72 µg/mL)	4 (≈ 1.44 µg/mL)	2 (≈ 0.72 µg/mL)	4 (≈ 1.44 µg/mL)	4 (≈ 1.44 µg/mL)	1.81	1.81
O=C(Nc1ccc(Cl)c(Cl)c1)c1cc(Br)ccc1O	4 (≈ 1.44 µg/mL)	4 (≈ 1.44 µg/mL)	8 (≈ 2.89 µg/mL)	8 (≈ 2.89 µg/mL)	8 (≈ 2.89 µg/mL)	8 (≈ 2.89 µg/mL)	8 (≈ 2.89 µg/mL)	2 (≈ 0.722 µg/mL)	2 (≈ 0.722 µg/mL)	4 (≈ 1.44 µg/mL)	31.5	7.87
O=C(Nc1ccc(C(F)(F)F)cc1)c1ccc(Br)cc1O	1 (≈ 0.36 µg/mL)	2 (≈ 0.72 µg/mL)	8 (≈ 2.88 µg/mL)	8 (≈ 2.88 µg/mL)	2 (≈ 0.72 µg/mL)	2 (≈ 0.72 µg/mL)	4 (≈ 1.44 µg/mL)	2 (≈ 0.72 µg/mL)	4 (≈ 1.44 µg/mL)	4 (≈ 1.44 µg/mL)	15	7.52
O=C(Nc1ccc(Br)cc1)c1ccc(Br)cc1O	2 (≈ 0.742 µg/mL)	4 (≈ 1.48 µg/mL)	16 (≈ 5.94 µg/mL)	16 (≈ 5.94 µg/mL)	4 (≈ 1.48 µg/mL)	8 (≈ 2.97 µg/mL)	8 (≈ 2.97 µg/mL)	8 (≈ 2.97 µg/mL)	8 (≈ 2.97 µg/mL)	8 (≈ 2.97 µg/mL)	7.59	1.9
